Reference: ChEMBL document CHEMBL4689842, “EUbOPEN Chemogenomics Library wave 1” (2021)
Several values for one entry are separate records, joined by “and”; a condition that tells them apart may be missing. Equal entries are not always repeated.

Tested on: HEK-293T
Assay: Multiplex assay against HEK293T;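 for Population Tubulin-Different-Phenotype (%): share of the cells with healthy nuclei that show this phenotype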
Assay type: toxicity, cell-based
Conditions: human
In short: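 Values for tubulin, mitochondrial-mass and membrane-permeability phenotypes are per cents of cells with healthy nuclei. These cells were identified by CellPathfinder machine-learning gating of live cells that had been stained at seeding with Hoechst33342, BioTracker Green Microtubule Cytoskeleton Dye, MitoTracker Red and Annexin V Alexa Fluor 680 and imaged on a CQ1 microscope at 37°C and 5% CO2 after compound addition. The gating first set Hoechst high-intensity objects apart from normal cells, then split normal cells into healthy, pyknosed or fragmented nuclei, and pyknosed cells into mitotic or apoptotic.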

[1] = 12 h, 1 µM, compound concentration 1 uM, replicate 1
[2] = 12 h, 1 µM, compound concentration 1 uM, replicate 2
[3] = 12 h, 10 µM, compound concentration 10 uM, replicate 1
[4] = 12 h, 10 µM, compound concentration 10 uM, replicate 2
[5] = 24 h, 1 µM, compound concentration 1 uM, replicate 1
[6] = 24 h, 1 µM, compound concentration 1 uM, replicate 2
[7] = 24 h, 10 µM, compound concentration 10 uM, replicate 1
[8] = 24 h, 10 µM, compound concentration 10 uM, replicate 2
[9] = 48 h, 10 µM, compound concentration 10 uM, replicate 1
[10] = 48 h, 10 µM, compound concentration 10 uM, replicate 2
[11] = 48 h, 1 µM, compound concentration 1 uM, replicate 1
[12] = 48 h, 1 µM, compound concentration 1 uM, replicate 2

COCC(=O)NC/C=C/c1ccc2ncnc(Nc3ccc(Oc4ccc(C)nc4)c(C)c3)c2c1 [CP-724714]
Population Apoptotic (%) [1]: 22% and 23%
Population Fragmented Nuclei (%) [1]: 14% and 11%
Population Healthy Nuclei (%) [1]: 39% and 69%
Population Hoechst High Intensity Objects (%) [1]: 16% and 10%
Population Mitotic Cells (%) [1]: 77% and 76%
Population Normal (%) [1]: 83% and 89%
Population Pyknosed Nuclei (%) [1]: 46% and 18%
Total Cell Count [1]: 617 and 674
Population Apoptotic (%) [2]: 16% and 8%
Population Healthy Nuclei (%) [2]: 70% and 89%
Population Hoechst High Intensity Objects (%) [2]: 3% and 2%
Population Mitotic Cells (%) [2]: 83% and 91%
Population Normal (%) [2]: 96% and 97%
Total Cell Count [2]: 843 and 1632
Population Apoptotic (%) [3]: 66%
Population Fragmented Nuclei (%) [3]: 19%
Population Healthy Nuclei (%) [3]: 18%
Population Hoechst High Intensity Objects (%) [3]: 19%
Population Membrane Permeable-Phenotype (%) [3]: 2%
Population Mitochondria Different-Phenotype (%) [3]: 100%
Population Mitotic Cells (%) [3]: 33%
Population Normal (%) [3]: 80%
Population Pyknosed Nuclei (%) [3]: 62%
Population Tubulin-Different-Phenotype (%) [3]: 100%
Total Cell Count [3]: 329
Population Apoptotic (%) [4]: 48%
Population Fragmented Nuclei (%) [4]: 12%
Population Healthy Nuclei (%) [4]: 12%
Population Hoechst High Intensity Objects (%) [4]: 6%
Population Membrane Permeable-Phenotype (%) [4]: 11%
Population Mitochondria Different-Phenotype (%) [4]: 96%
Population Mitotic Cells (%) [4]: 51%
Population Normal (%) [4]: 93%
Population Pyknosed Nuclei (%) [4]: 75%
Population Tubulin-Different-Phenotype (%) [4]: 92%
Total Cell Count [4]: 230
Population Apoptotic (%) [5]: 31% and 18%
Population Fragmented Nuclei (%) [5]: 13% and 9%
Population Healthy Nuclei (%) [5]: 54% and 81%
Population Hoechst High Intensity Objects (%) [5]: 12% and 6%
Population Membrane Permeable-Phenotype (%) [5]: 19%
Population Mitotic Cells (%) [5]: 68% and 81%
Population Normal (%) [5]: 87% and 93%
Total Cell Count [5]: 614 and 832
Population Apoptotic (%) [6]: 14% and 5%
Population Healthy Nuclei (%) [6]: 65% and 76%
Population Hoechst High Intensity Objects (%) [6]: 4% and 2%
Population Membrane Permeable-Phenotype (%) [6]: 10% and 9%
Population Mitotic Cells (%) [6]: 85% and 94%
Population Normal (%) [6]: 95% and 97%
Total Cell Count [6]: 1006 and 2815
Population Apoptotic (%) [7]: 71%
Population Fragmented Nuclei (%) [7]: 23%
Population Healthy Nuclei (%) [7]: 17%
Population Hoechst High Intensity Objects (%) [7]: 19%
Population Membrane Permeable-Phenotype (%) [7]: 0%
Population Mitochondria Different-Phenotype (%) [7]: 97%
Population Mitotic Cells (%) [7]: 28%
Population Normal (%) [7]: 80%
Population Pyknosed Nuclei (%) [7]: 58%
Total Cell Count [7]: 336
Population Apoptotic (%) [8]: 70%
Population Fragmented Nuclei (%) [8]: 7%
Population Healthy Nuclei (%) [8]: 28%
Population Hoechst High Intensity Objects (%) [8]: 6%
Population Membrane Permeable-Phenotype (%) [8]: 6%
Population Mitochondria Different-Phenotype (%) [8]: 98%
Population Mitotic Cells (%) [8]: 29%
Population Normal (%) [8]: 93%
Population Pyknosed Nuclei (%) [8]: 63%
Population Tubulin-Different-Phenotype (%) [8]: 95%
Total Cell Count [8]: 245
Population Apoptotic (%) [9]: 62%
Population Fragmented Nuclei (%) [9]: 26%
Population Healthy Nuclei (%) [9]: 10%
Population Hoechst High Intensity Objects (%) [9]: 22%
Population Membrane Permeable-Phenotype (%) [9]: 7%
Population Mitochondria Different-Phenotype (%) [9]: 82%
Population Mitotic Cells (%) [9]: 37%
Population Normal (%) [9]: 77%
Population Pyknosed Nuclei (%) [9]: 62%
Population Tubulin-Different-Phenotype (%) [9]: 92%
Total Cell Count [9]: 347
Population Apoptotic (%) [10]: 66%
Population Fragmented Nuclei (%) [10]: 8%
Population Healthy Nuclei (%) [10]: 51%
Population Hoechst High Intensity Objects (%) [10]: 5%
Population Mitochondria Different-Phenotype (%) [10]: 90%
Population Mitotic Cells (%) [10]: 33%
Population Normal (%) [10]: 94%
Population Pyknosed Nuclei (%) [10]: 39%
Population Tubulin-Different-Phenotype (%) [10]: 96%
Total Cell Count [10]: 291

CCOC(=O)c1c(C)[nH]c2ccc3c(c12)CN1CCc2cc(OC)ccc2C1O3 (configuration not stated)
Population Apoptotic (%) [1]: 61%
Population Fragmented Nuclei (%) [1]: 14%
Population Healthy Nuclei (%) [1]: 30%
Population Hoechst High Intensity Objects (%) [1]: 14%
Population Membrane Permeable-Phenotype (%) [1]: 1%
Population Mitochondria Different-Phenotype (%) [1]: 100%
Population Mitotic Cells (%) [1]: 38%
Population Normal (%) [1]: 85%
Population Pyknosed Nuclei (%) [1]: 54%
Total Cell Count [1]: 228
Population Apoptotic (%) [2]: 36%
Population Fragmented Nuclei (%) [2]: 4%
Population Healthy Nuclei (%) [2]: 28%
Population Hoechst High Intensity Objects (%) [2]: 5%
Population Membrane Permeable-Phenotype (%) [2]: 5%
Population Mitochondria Different-Phenotype (%) [2]: 88%
Population Mitotic Cells (%) [2]: 63%
Population Normal (%) [2]: 94%
Population Pyknosed Nuclei (%) [2]: 67%
Population Tubulin-Different-Phenotype (%) [2]: 86%
Total Cell Count [2]: 132
Population Apoptotic (%) [3]: 90%
Population Fragmented Nuclei (%) [3]: 12%
Population Hoechst High Intensity Objects (%) [3]: 20%
Population Membrane Permeable-Phenotype (%) [3]: 0%
Population Mitochondria Different-Phenotype (%) [3]: 100%
Population Mitotic Cells (%) [3]: 9%
Population Normal (%) [3]: 79%
Population Pyknosed Nuclei (%) [3]: 76%
Population Tubulin-Different-Phenotype (%) [3]: 95%
Total Cell Count [3]: 266
Population Apoptotic (%) [4]: 88%
Population Fragmented Nuclei (%) [4]: 5%
Population Healthy Nuclei (%) [4]: 10%
Population Hoechst High Intensity Objects (%) [4]: 12%
Population Membrane Permeable-Phenotype (%) [4]: 7%
Population Mitochondria Different-Phenotype (%) [4]: 92%
Population Mitotic Cells (%) [4]: 11%
Population Normal (%) [4]: 87%
Population Pyknosed Nuclei (%) [4]: 83%
Population Tubulin-Different-Phenotype (%) [4]: 92%
Total Cell Count [4]: 156
Population Apoptotic (%) [5]: 57%
Population Fragmented Nuclei (%) [5]: 17%
Population Healthy Nuclei (%) [5]: 47%
Population Hoechst High Intensity Objects (%) [5]: 7%
Population Membrane Permeable-Phenotype (%) [5]: 0%
Population Mitochondria Different-Phenotype (%) [5]: 94%
Population Mitotic Cells (%) [5]: 42%
Population Normal (%) [5]: 92%
Population Pyknosed Nuclei (%) [5]: 35%
Population Tubulin-Different-Phenotype (%) [5]: 80%
Total Cell Count [5]: 254
Population Apoptotic (%) [6]: 48%
Population Fragmented Nuclei (%) [6]: 3%
Population Healthy Nuclei (%) [6]: 45%
Population Hoechst High Intensity Objects (%) [6]: 3%
Population Membrane Permeable-Phenotype (%) [6]: 5%
Population Mitochondria Different-Phenotype (%) [6]: 91%
Population Mitotic Cells (%) [6]: 51%
Population Normal (%) [6]: 96%
Population Pyknosed Nuclei (%) [6]: 51%
Population Tubulin-Different-Phenotype (%) [6]: 86%
Total Cell Count [6]: 154
Population Apoptotic (%) [7]: 91%
Population Fragmented Nuclei (%) [7]: 15%
Population Healthy Nuclei (%) [7]: 8%
Population Hoechst High Intensity Objects (%) [7]: 22%
Population Membrane Permeable-Phenotype (%) [7]: 0%
Population Mitochondria Different-Phenotype (%) [7]: 94%
Population Mitotic Cells (%) [7]: 8%
Population Normal (%) [7]: 77%
Population Pyknosed Nuclei (%) [7]: 75%
Population Tubulin-Different-Phenotype (%) [7]: 94%
Total Cell Count [7]: 275
Population Apoptotic (%) [8]: 92%
Population Fragmented Nuclei (%) [8]: 6%
Population Healthy Nuclei (%) [8]: 9%
Population Hoechst High Intensity Objects (%) [8]: 16%
Population Mitochondria Different-Phenotype (%) [8]: 92%
Population Mitotic Cells (%) [8]: 7%
Population Normal (%) [8]: 83%
Population Pyknosed Nuclei (%) [8]: 84%
Population Tubulin-Different-Phenotype (%) [8]: 92%
Total Cell Count [8]: 158
Population Apoptotic (%) [11]: 52%
Population Fragmented Nuclei (%) [11]: 11%
Population Healthy Nuclei (%) [11]: 70%
Population Hoechst High Intensity Objects (%) [11]: 7%
Population Membrane Permeable-Phenotype (%) [11]: 1%
Population Mitochondria Different-Phenotype (%) [11]: 71%
Population Mitotic Cells (%) [11]: 47%
Population Normal (%) [11]: 92%
Population Pyknosed Nuclei (%) [11]: 17%
Population Tubulin-Different-Phenotype (%) [11]: 50%
Total Cell Count [11]: 354
Population Apoptotic (%) [12]: 36%
Population Fragmented Nuclei (%) [12]: 6%
Population Healthy Nuclei (%) [12]: 72%
Population Hoechst High Intensity Objects (%) [12]: 4%
Population Membrane Permeable-Phenotype (%) [12]: 2%
Population Mitochondria Different-Phenotype (%) [12]: 52%
Population Mitotic Cells (%) [12]: 63%
Population Normal (%) [12]: 95%
Population Pyknosed Nuclei (%) [12]: 21%
Population Tubulin-Different-Phenotype (%) [12]: 66%
Total Cell Count [12]: 226
Population Apoptotic (%) [9]: 80%
Population Fragmented Nuclei (%) [9]: 19%
Population Healthy Nuclei (%) [9]: 22%
Population Hoechst High Intensity Objects (%) [9]: 29%
Population Membrane Permeable-Phenotype (%) [9]: 0%
Population Mitochondria Different-Phenotype (%) [9]: 100%
Population Mitotic Cells (%) [9]: 19%
Population Normal (%) [9]: 70%
Population Pyknosed Nuclei (%) [9]: 58%
Population Tubulin-Different-Phenotype (%) [9]: 93%
Total Cell Count [9]: 290
Population Apoptotic (%) [10]: 93%
Population Fragmented Nuclei (%) [10]: 3%
Population Healthy Nuclei (%) [10]: 15%
Population Hoechst High Intensity Objects (%) [10]: 14%
Population Membrane Permeable-Phenotype (%) [10]: 5%
Population Mitochondria Different-Phenotype (%) [10]: 95%
Population Mitotic Cells (%) [10]: 6%
Population Normal (%) [10]: 85%
Population Pyknosed Nuclei (%) [10]: 80%
Population Tubulin-Different-Phenotype (%) [10]: 100%
Total Cell Count [10]: 148
